Laboratory results as given in ChEMBL document CHEMBL1938290, “Synthesis of 5-benzyl-2-phenylpyrazolo[1,5-a]pyrazin-4,6(5H,7H)-dione derivatives and discovery of an apoptosis inducer for H322 lung cancer cells” (Bioorg Med Chem Lett, 2012).
pIC50: −log10 of the molar value. Activity calls are given as the source filed them. No cut-off for these calls is given here.

Columns and labels:
[1] = system: A549; assay: Cytotoxicity against human A549 cells expressing wild type p53 at 40 uM after 48 hrs by SRB assay; assay type: functional, cell-based
In short: (§1)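 A549 (p53 wild-type) lung cancer cells exposed to compound at 20 or 40 µM for 24 or 48 h respectively. Growth/viability then measured by SRB staining with a spectrophotometric read-out, expressed as % of untreated control.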

[2] = system: A549; assay: Cytotoxicity against human A549 cells expressing wild type p53 at 20 uM after 24 hrs by SRB assay; assay type: functional, cell-based; in short: as §1
[3] = (§2) Cytotoxicity against human NCI-H322 cells expressing p53 mutant after 24 hrs by SRB assay; assay type: functional, cell-based; settings: NCI-H322, 24 h
In short: (§3)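 H322 cells exposed to 10, 20, 30 or 40 µM, alongside untreated control, for 24 h. SRB viability read by spectrophotometer. Mean ± SE, n = 3. IC50 taken from the dose–response at 24 h.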

[4] = system: NCI-H322; assay: as §2; assay type: functional, cell-based; in short: as §3
[5] = system: NCI-H322; assay: Induction of apoptosis in human NCI-H322 cells assessed as chromatin condensation at 10 to 40 uM after 24 hrs by Hoechst 33258 staining-based fluorescent microscopy; assay type: functional, cell-based
In short: (§4)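 H322 cells cultured 24 h with compound or vehicle (0.1% DMSO), then stained with Hoechst 33258. Viewed by fluorescence microscopy at 400×, scoring condensed chromatin and nuclear granulation (blue fluorescence). Apoptotic cell ratio expressed vs control as mean ± SE, n = 3.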

[6] = system: NCI-H322; assay: Induction of apoptosis in human NCI-H322 cells assessed as nuclear granulation at 10 to 40 uM after 24 hrs by Hoechst 33258 staining-based fluorescent microscopy; assay type: functional, cell-based; in short: as §4
[7] = system: HUVEC; assay: Cytotoxicity against HUVEC up to 40 uM by SRB assay; assay type: cell-based; settings: human
[8] = Solubility of the compound; assay type: physicochemical
[9] = system: NCI-H322; assay: Cytotoxicity against human NCI-H322 cells expressing p53 mutant at 20 uM after 24 hrs by SRB assay; assay type: functional, cell-based
In short: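 H322 (p53-mutant) cells treated at 20 µM or left untreated for 24 h. Viability measured by SRB assay and given as % of untreated control. Mean ± SE, n = 3, significance P < 0.05 vs control.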

Row | Structure (SMILES) | Activity [1] | Activity [2] | further results
1 | O=C1Cn2nc(-c3ccccc3)cc2C(=O)N1CCc1ccccc1 | inactive | inactive | –
2 | COc1ccc(-c2cc3n(n2)CC(=O)N(CCc2ccc(F)cc2)C3=O)cc1 | inactive | inactive | –
3 | O=C1Cn2nc(-c3ccc(Cl)cc3)cc2C(=O)N1CCc1ccc(F)cc1 | inactive | inactive | –
4 | O=C1Cn2nc(-c3ccccc3)cc2C(=O)N1Cc1ccccc1 | inactive | inactive | –
5 | COc1cccc(CCN2C(=O)Cn3nc(-c4ccccc4)cc3C2=O)c1 | inactive | inactive | –
6 | O=C1Cn2nc(-c3ccc(Cl)cc3)cc2C(=O)N1Cc1ccccc1 | inactive | inactive | –
7 | COc1cccc(CCN2C(=O)Cn3nc(-c4ccc(Cl)cc4)cc3C2=O)c1 | inactive | inactive | –
8 | O=C1Cn2nc(-c3ccc(Cl)cc3)cc2C(=O)N1CCc1ccccc1 | inactive | inactive | –
9 | O=C1Cn2nc(-c3ccccc3)cc2C(=O)N1CCc1ccc(F)cc1 | inactive | inactive | –
10 | COc1ccc(-c2cc3n(n2)CC(=O)N(CCc2ccccc2)C3=O)cc1 | inactive | inactive | pIC50 [3]: 4.55; Activity [4]: Dose-dependent effect; Activity [5]: Active; Activity [6]: Active; Activity [7]: Non-toxic
11 | COc1ccc(-c2cc3n(n2)CC(=O)N(CCc2cccc(OC)c2)C3=O)cc1 | inactive | inactive | –
12 | COc1ccc(-c2cc3n(n2)CC(=O)N(Cc2ccccc2)C3=O)cc1 | inactive | inactive | solubility [8]: Insoluble; Activity [9]: Active
